Measured values: ChEMBL document CHEMBL4673374, “Synthesis of mitochondria-targeted coumarin-3-carboxamide fluorescent derivatives: Inhibiting mitochondrial TrxR2 and cell proliferation on breast cancer cells” (Bioorg Med Chem Lett, 2021)
Blank lines part the entries; values can stand above or below the molecule they belong to. Calls of active or inactive are those of the source. The rule behind the calls is not given here.

Columns and labels:
MCF7 = test: Cytotoxicity against human MCF7 cells after 48 hrs by MTT assay; type: functional, cell-based; details: MCF7, 48 h
In short: (§1)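 MTT viability read after 48 h exposure of three breast cancer lines and non-tumorigenic MCF-10A breast cells; IC50 reported as mean ± SD from at least three independent experiments. Butyl-TPP and tamoxifen run alongside as references. Sulforhodamine B assay used as a cross-check.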

MCF-10A = test: Cytotoxicity against human MCF-10A cells after 48 hrs by MTT assay; type: cell-based; in short: as §1
SK-BR-3 = test: Cytotoxicity against human SK-BR-3 cells after 48 hrs by MTT assay; type: functional, cell-based; details: SK-BR-3, 48 h; in short: as §1
MDA-MB-231 [1] = test: Cytotoxicity against human MDA-MB-231 cells after 48 hrs by MTT assay; type: functional, cell-based; details: MDA-MB-231, 48 h; in short: as §1
[2] = Stability of compound in methanol-water after 3 days by HPLC-MS analysis; type: physicochemical; details: 72 h; time 3 day
[3] = Drug uptake in human MDA-MB-231 cells assessed as blue fluorescence at 8 uM measured after 0.5 to 1.5 hrs by flow cytometric analysis; type: ADME, cell-based; details: mda-mb-231, 8 µM, TDE = time-dependent effect, time 0.5-1.5 hrs
In short: (§2)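 Uptake read from native blue fluorescence (λex ~420, λem ~475 nm) by flow cytometry as geometric mean intensity. Dose series read after 2 h. Time course run at 8 μM over several durations. Mean ± SD, n = 3.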

[4] = Drug uptake in human MDA-MB-231 cells assessed as blue fluorescence after 2 hrs by flow cytometric analysis; type: ADME, cell-based; details: mda-mb-231, 2 h, dose 1-16 µM; in short: as §2
MDA-MB-231 [5] = test: Induction of mitochondrial membrane potential loss in human MDA-MB-231 cells assessed as TMRE low/caspase low cells at 4 uM after 24 hrs by TMRE staining based flow cytometric analysis (reference value: 98.21%); type: functional
MDA-MB-231 [6] = test: Induction of apoptosis in human MDA-MB-231 cells assessed as early apoptotic cells at 2 uM incubated for 48 hrs by Annexin V-FITC/PI staining based flow cytometric analysis (reference value: 2.08 %); type: functional
MDA-MB-231 [7] = test: Induction of mitochondrial membrane potential loss in human MDA-MB-231 cells after 24 hrs by TMRE staining based flow cytometric analysis; type: functional, cell-based; details: dose 2-8 µM
MDA-MB-231 [8] = test: Induction of apoptosis in human MDA-MB-231 cells assessed as late apoptotic or necrotic cells at 4 uM incubated for 48 hrs by Annexin V-FITC/PI staining based flow cytometric analysis (reference value: 3.51 %); type: functional
[9] = Drug localization in mitochondria of human MDA-MB-231 cells at 1 uM incubated for 30 mins by MTDR staining based laser confocal microscopic analysis; type: ADME; details: mda-mb-231, 0.5 h
MDA-MB-231 [10] = test: Induction of mitochondrial membrane potential loss in human MDA-MB-231 cells assessed as TMRE low/caspase low cells at 8 uM after 24 hrs by TMRE staining based flow cytometric analysis (reference value: 98.21%); type: functional
MDA-MB-231 [11] = test: Induction of mitochondrial membrane depolarization in human MDA-MB-231 cells at 2 to 8 uM preincubated with BSO for 24 hrs followed by compound addition by flow cytometric analysis; type: functional; details: dose 2-8 µM
In short: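 MDA-MB-231 cells pretreated with 50 μM buthionine sulfoximine for 24 h to deplete GSH, then exposed to compound. Mitochondrial membrane potential determined by flow cytometry. Mean ± SD, n = 3.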

MDA-MB-231 [12] = test: Induction of ROS generation in human MDA-MB-231 cells after 6 hrs by DCFH-DA staining based flow cytometric analysis; type: functional, cell-based
In short: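 MDA-MB-231 cells treated for 6 h, then intracellular ROS probed with DCFH-DA. Geometric mean fluorescence measured by flow cytometry. Mean ± SD, n = 3.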

MDA-MB-231 [13] = test: Induction of apoptosis in human MDA-MB-231 cells assessed as early apoptotic cells at 8 uM incubated for 48 hrs by Annexin V-FITC/PI staining based flow cytometric analysis (reference value: 2.08 %); type: functional
MDA-MB-231 [14] = test: Induction of apoptosis in human MDA-MB-231 cells assessed as early apoptotic cells at 4 uM incubated for 48 hrs by Annexin V-FITC/PI staining based flow cytometric analysis (reference value: 2.08 %); type: functional
MDA-MB-231 [15] = test: Induction of cell death in human MDA-MB-231 cells assessed as reduction in cell viability at 2 to 8 uM preincubated with BSO for 24 hrs followed by compound addition and measured after 24 hrs MTT assay; type: functional; details: dose 2-8 µM
In short: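 MDA-MB-231 cells pretreated with buthionine sulfoximine (50 μM, 24 h) to deplete GSH, then exposed to test compound for a further 24 h. Viability read by MTT. Means ± SD, n = 3.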

MDA-MB-231 [16] = test: Induction of mitochondrial membrane potential loss in human MDA-MB-231 cells assessed as TMRE high cells at 2 uM after 24 hrs by TMRE staining based flow cytometric analysis (reference value: 1.79%); type: functional
MDA-MB-231 [17] = test: Induction of mitochondrial membrane potential loss in human MDA-MB-231 cells assessed as TMRE high cells at 8 uM after 24 hrs by TMRE staining based flow cytometric analysis (reference value: 1.79%); type: functional
MDA-MB-231 [18] = test: Induction of apoptosis in human MDA-MB-231 cells assessed as late apoptotic or necrotic cells at 2 uM incubated for 48 hrs by Annexin V-FITC/PI staining based flow cytometric analysis (reference value: 3.51 %); type: functional
MDA-MB-231 [19] = test: Induction of cell death in human MDA-MB-231 cells assessed as reduction in cell viability preincubated with CsA for 2 hrs followed by compound addition and measured after 48 hrs by MTT assay; type: functional, cell-based
In short: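 MDA-MB-231 cells pre-incubated 2 h with cyclosporin A (2 and 4 μM), then exposed to compound for 48 h. Viability read by MTT. Mean ± SD, n = 3.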

MDA-MB-231 [20] = test: Inhibition of TrxR activity in human MDA-MB-231 cells at 10 uM incubated for 4 hrs; type: cell-based
In short: (§3)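 MDA-MB-231 cells treated with 10 μM compound for 4 h. Total-cell and mitochondrial extracts assayed for TrxR activity with a micro oxidized thioredoxin reductase kit. Mean ± SD, n = 3.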

MDA-MB-231 [21] = test: Down regulation of TrxR expression in human MDA-MB-231 cells incubated for 48 hrs by Western blot analysis; type: functional, cell-based; details: dose 2-8 µM
In short: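 MDA-MB-231 cells exposed at 2, 4 and 8 μM for 48 h. TrxR2 protein detected by Western blot and quantified by gray-value scanning. Mean ± SD, n = 3.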

[22] = Drug localization in mitochondria of human MDA-MB-231 cells at 1 uM incubated for 30 mins in presence of CCCP by MTDR staining based laser confocal microscopic analysis; type: ADME; details: mda-mb-231, 0.5 h
MDA-MB-231 [23] = test: Induction of apoptosis in human MDA-MB-231 cells assessed as late apoptotic or necrotic cells at 8 uM incubated for 48 hrs by Annexin V-FITC/PI staining based flow cytometric analysis (reference value: 3.51 %); type: functional
MDA-MB-231 [24] = test: Induction of mitochondrial membrane potential loss in human MDA-MB-231 cells assessed as TMRE low/caspase low cells at 2 uM after 24 hrs by TMRE staining based flow cytometric analysis (reference value: 98.21%); type: functional
MDA-MB-231 [25] = test: Induction of mitochondrial membrane potential loss in human MDA-MB-231 cells assessed as TMRE high cells at 4 uM after 24 hrs by TMRE staining based flow cytometric analysis (reference value: 1.79%); type: functional
MDA-MB-231 [26] = test: Inhibition of TrxR activity in human MDA-MB-231 cell mitochondrial extracts at 10 uM incubated for 4 hrs; details: Mitochondria; in short: as §3

Structure (SMILES): CC/C(=C(\c1ccccc1)c1ccc(OCCN(C)C)cc1)c1ccccc1 [TAMOXIFEN]
IC50 (MCF7): 15.2 µM
IC50 (MCF-10A): > 50 µM

Structure (SMILES): CCCC[P+](c1ccccc1)(c1ccccc1)c1ccccc1
IC50 (MCF7): 57.4 µM
IC50 (SK-BR-3): > 100 µM
IC50 (MCF-10A): > 100 µM
IC50 (MDA-MB-231 [1]): > 100 µM

Stabilty [2]: Unstable
Drug uptake [3]: Tde
Drug uptake [4]: Dose-dependent effect
Structure (SMILES): CCN(CC)c1ccc2cc(C(=O)OCCCC[P+](c3ccccc3)(c3ccccc3)c3ccccc3)c(=O)oc2c1
IC50 (MCF7): 27.8 µM
IC50 (SK-BR-3): 30.9 µM
IC50 (MCF-10A): 83.7 µM
IC50 (MDA-MB-231 [1]): 29.4 µM

Structure (SMILES): CCN(Cc1ccccc1)c1ccc2cc(C(=O)NCCCC[P+](c3ccccc3)(c3ccccc3)c3ccccc3)c(=O)oc2c1
IC50 (MCF7): 4.9 µM
IC50 (SK-BR-3): 2.73 µM
IC50 (MCF-10A): 15.1 µM
IC50 (MDA-MB-231 [1]): 3.73 µM

Structure (SMILES): CCN(CC)c1ccc2cc(C(=O)NCCCC[P+](c3ccccc3)(c3ccccc3)c3ccccc3)c(=O)oc2c1
Activity (MDA-MB-231 [5]): 70.55%
Activity (MDA-MB-231 [6]): 1.2%
Activity (MDA-MB-231 [7]): Dose-dependent effect
Activity (MDA-MB-231 [8]): 24.09%
Drug uptake [9]: Active
IC50 (MCF7): 3.26 µM
Activity (MDA-MB-231 [10]): 60.63%
Activity (MDA-MB-231 [11]): 13%
Activity (MDA-MB-231 [12]): Dose-dependent effect
Stabilty [2]: Stable
Activity (MDA-MB-231 [13]): 1.89%
IC50 (SK-BR-3): 3.46 µM
Drug uptake [3]: Tde
Activity (MDA-MB-231 [14]): 6.47%
Activity (MDA-MB-231 [15]): 50%
Activity (MDA-MB-231 [16]): 21.04%
Activity (MDA-MB-231 [17]): 39.37%
Activity (MDA-MB-231 [18]): 14.69%
Activity (MDA-MB-231 [19]): inactive
inhibition (MDA-MB-231 [20]): Active
IC50 (MCF-10A): 45.3 µM
Drug uptake [4]: Dose-dependent effect
Activity (MDA-MB-231 [21]): Active
IC50 (MDA-MB-231 [1]): 3.03 µM
Drug uptake [22]: Not Active
Activity (MDA-MB-231 [23]): 65.07%
Activity (MDA-MB-231 [24]): 78.96%
Activity (MDA-MB-231 [25]): 29.45%
inhibition (MDA-MB-231 [26]): Active

Structure (SMILES): CCCCNC(=O)c1cc2ccc(N(CC)CC)cc2oc1=O
IC50 (MCF7): > 100 µM
IC50 (SK-BR-3): > 100 µM
IC50 (MCF-10A): > 100 µM
IC50 (MDA-MB-231 [1]): > 100 µM
